The array DNA melting data of Ke et al. (doi:10.1101/2024.01.08.574731)

Tests used:
[1] = melting temperature; fluorescence melt of hairpins on a sequencing array, two-state fit, raised by 9.35 °C to match UV melts; settings: sodium 0.088 M
How it was run: (§1)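 Melting temperature and folding enthalpy were obtained by bootstrapped two-state fitting. Fits used Cy3 fluorescence of library hairpins with annealed Cy3 and quencher oligos on a sequenced MiSeq flow cell, imaged in 50 mM Na-HEPES pH 8.0, 25 mM NaCl in 2.5 °C steps up to 60 °C and normalised to pre-quench Cy3 and control constructs. Four replicates were combined by inverse-variance weighting, and fitted temperatures were raised by 9.35 °C to match UV melts.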

[2] = folding enthalpy; higher = less favourable; fluorescence melt of hairpins on a sequencing array, two-state fit; settings: sodium 0.088 M
How it was run: as §1

GGAATGGGAAACCACTCC (((.(((....))).)))
Tm [1]: 33.7 °C | folding enthalpy [2]: -33.6 kcal/mol

GCACCGGGAAACCGATGC (((.(((....))).)))
Tm [1]: 50.6 °C | folding enthalpy [2]: -25.2 kcal/mol

GAAAAACGAAAGTTGTTC (((.(((....))).)))
Tm [1]: 33.6 °C | folding enthalpy [2]: -19.6 kcal/mol

GCCATCGAAAGATTAGGC ((((((....)))..)))
Tm [1]: 43.4 °C | folding enthalpy [2]: -30.7 kcal/mol

GCTTGGCGAAAGCCACGC ((.((((....)))).))
Tm [1]: 58.5 °C | folding enthalpy [2]: -19 kcal/mol

GATCGCACGTGCGATC ((((((....))))))
Tm [1]: 68.8 °C | folding enthalpy [2]: -40.4 kcal/mol

GTATTGTCGAAAGACTAC (((..(((....))))))
Tm [1]: 28.5 °C | folding enthalpy [2]: -11.4 kcal/mol

GTTATCGAAAGATAAAC ((((((....))).)))
Tm [1]: 32.9 °C | folding enthalpy [2]: -20.9 kcal/mol

GAAGGCCGAAAGGCTTC (((.(((....))))))
Tm [1]: 48.7 °C | folding enthalpy [2]: -15.6 kcal/mol

GGTGTCGAAAGACTACC ((((((....))).)))
Tm [1]: 47.8 °C | folding enthalpy [2]: -17.7 kcal/mol

GATCAGCTATCTGATC ((((((....))))))
Tm [1]: 49.3 °C | folding enthalpy [2]: -34.7 kcal/mol

GACAGGCCGAAAGGCGTC (((..(((....))))))
Tm [1]: 47.7 °C | folding enthalpy [2]: -14.9 kcal/mol

GGGATGGGAAACTGTCCC ((((..(....)..))))
Tm [1]: 43.5 °C | folding enthalpy [2]: -31.3 kcal/mol

GCCGACGAAAGTCGCGGC ((((((....)))..)))
Tm [1]: 59.2 °C | folding enthalpy [2]: -14.3 kcal/mol

GCCAAGCGAAAGCTACGC ((..(((....)))..))
Tm [1]: 34.7 °C | folding enthalpy [2]: -11 kcal/mol

GCCGGGCGAAAGCCTAGC ((..(((....)))..))
Tm [1]: 44.1 °C | folding enthalpy [2]: -13.6 kcal/mol

GCACACGGAAACACGTGC ((((..(....)..))))
Tm [1]: 40.2 °C | folding enthalpy [2]: -22.5 kcal/mol

GCGTTGGGAAACCGACGC ((((.((....)).))))
Tm [1]: 64 °C | folding enthalpy [2]: -40.3 kcal/mol

GCTGGCGAAAGCCGAAGC ((((((....)))..)))
Tm [1]: 50.8 °C | folding enthalpy [2]: -16.5 kcal/mol

GCCAGGCGAAAGCCTAGC ((.((((....)))).))
Tm [1]: 51.4 °C | folding enthalpy [2]: -15.7 kcal/mol

GATCGTGAATACGATC ((((((....))))))
Tm [1]: 61.7 °C | folding enthalpy [2]: -35 kcal/mol

GGGTGGCGAAAGCCCCCC (((.(((....))).)))
Tm [1]: 65 °C | folding enthalpy [2]: -17.4 kcal/mol

GCGGACTCGAAAGAGCGC (((..(((....))))))
Tm [1]: 51 °C | folding enthalpy [2]: -22.9 kcal/mol

GATCATTCTCATGATC ((((((....))))))
Tm [1]: 47.1 °C | folding enthalpy [2]: -32.8 kcal/mol

GTCCACTCGAAAGAGGAC (((..(((....))))))
Tm [1]: 37.4 °C | folding enthalpy [2]: -23 kcal/mol

GAACACCGAAAGGTCTTC (((.(((....))).)))
Tm [1]: 35.2 °C | folding enthalpy [2]: -15.2 kcal/mol

GGCATAGGAAACTGTGTC (.((.((....)).)).)
Tm [1]: 33.5 °C | folding enthalpy [2]: -23.9 kcal/mol

GATCCTTCGCAGGATC ((((((....))))))
Tm [1]: 51.2 °C | folding enthalpy [2]: -37.3 kcal/mol

GATCTAGCGATAGATC ((((((....))))))
Tm [1]: 46 °C | folding enthalpy [2]: -34.7 kcal/mol

GATCTGCACCCAGATC ((((((....))))))
Tm [1]: 47.8 °C | folding enthalpy [2]: -33.4 kcal/mol

GATCTTGTTGAAGATC ((((((....))))))
Tm [1]: 45 °C | folding enthalpy [2]: -27.2 kcal/mol

GATCCCTGATGGGATC ((((((....))))))
Tm [1]: 59.8 °C | folding enthalpy [2]: -41.1 kcal/mol

GATCCGCGGTCGGATC ((((((....))))))
Tm [1]: 57.2 °C | folding enthalpy [2]: -42.7 kcal/mol

GTGCCCACGAAAGTGCAC (((..(((....))))))
Tm [1]: 44.9 °C | folding enthalpy [2]: -15.5 kcal/mol

GAATCCGAAAGGAGATTC ((((((....)))..)))
Tm [1]: 36.4 °C | folding enthalpy [2]: -18.7 kcal/mol

GCTCCCGAAAGGGTCAGC ((((((....)))..)))
Tm [1]: 41 °C | folding enthalpy [2]: -13.5 kcal/mol

CACTCGAAAGAGTG (((((....)))))
Tm [1]: 59.9 °C | folding enthalpy [2]: -24.4 kcal/mol

GGACACTCGAAAGAGTCC (((..(((....))))))
Tm [1]: 39 °C | folding enthalpy [2]: -15.9 kcal/mol
